# PubChem BioAssay
# Activity calls are given as the source filed them.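 How the source made its calls, unless noted: active means viability at or below 30% in both replicate assays; inconclusive means viability at or below 30% in just one of the two assays; inactive means the rest.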
# What was measured:
# [1] = reducers of endogenous Her2 protein level, primary screen, SKBR3 breast tumor cells, AlphaScreen, ATP viability (AID 461;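 active means Her2 level under about 52% in both replicate screens, with viability over 70% of control, limit read from the data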;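 on Her2 level: lower value means less Her2 protein in the cells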;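 on viability: percent of carrier control wells set as 100% viability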); details: 18-24 h, measured here: SKBR3 viability, ATP luminescence, at 10 µM
# [2] = molecular target: Receptor tyrosine-protein kinase erbB-2 (Homo sapiens) (UniProt P04626); assay: as above; details: 18-24 h, at 10 µM, stronger effect = lower value
# Sequence of Receptor tyrosine-protein kinase erbB-2 (Homo sapiens) (P04626 whole entry, looked up): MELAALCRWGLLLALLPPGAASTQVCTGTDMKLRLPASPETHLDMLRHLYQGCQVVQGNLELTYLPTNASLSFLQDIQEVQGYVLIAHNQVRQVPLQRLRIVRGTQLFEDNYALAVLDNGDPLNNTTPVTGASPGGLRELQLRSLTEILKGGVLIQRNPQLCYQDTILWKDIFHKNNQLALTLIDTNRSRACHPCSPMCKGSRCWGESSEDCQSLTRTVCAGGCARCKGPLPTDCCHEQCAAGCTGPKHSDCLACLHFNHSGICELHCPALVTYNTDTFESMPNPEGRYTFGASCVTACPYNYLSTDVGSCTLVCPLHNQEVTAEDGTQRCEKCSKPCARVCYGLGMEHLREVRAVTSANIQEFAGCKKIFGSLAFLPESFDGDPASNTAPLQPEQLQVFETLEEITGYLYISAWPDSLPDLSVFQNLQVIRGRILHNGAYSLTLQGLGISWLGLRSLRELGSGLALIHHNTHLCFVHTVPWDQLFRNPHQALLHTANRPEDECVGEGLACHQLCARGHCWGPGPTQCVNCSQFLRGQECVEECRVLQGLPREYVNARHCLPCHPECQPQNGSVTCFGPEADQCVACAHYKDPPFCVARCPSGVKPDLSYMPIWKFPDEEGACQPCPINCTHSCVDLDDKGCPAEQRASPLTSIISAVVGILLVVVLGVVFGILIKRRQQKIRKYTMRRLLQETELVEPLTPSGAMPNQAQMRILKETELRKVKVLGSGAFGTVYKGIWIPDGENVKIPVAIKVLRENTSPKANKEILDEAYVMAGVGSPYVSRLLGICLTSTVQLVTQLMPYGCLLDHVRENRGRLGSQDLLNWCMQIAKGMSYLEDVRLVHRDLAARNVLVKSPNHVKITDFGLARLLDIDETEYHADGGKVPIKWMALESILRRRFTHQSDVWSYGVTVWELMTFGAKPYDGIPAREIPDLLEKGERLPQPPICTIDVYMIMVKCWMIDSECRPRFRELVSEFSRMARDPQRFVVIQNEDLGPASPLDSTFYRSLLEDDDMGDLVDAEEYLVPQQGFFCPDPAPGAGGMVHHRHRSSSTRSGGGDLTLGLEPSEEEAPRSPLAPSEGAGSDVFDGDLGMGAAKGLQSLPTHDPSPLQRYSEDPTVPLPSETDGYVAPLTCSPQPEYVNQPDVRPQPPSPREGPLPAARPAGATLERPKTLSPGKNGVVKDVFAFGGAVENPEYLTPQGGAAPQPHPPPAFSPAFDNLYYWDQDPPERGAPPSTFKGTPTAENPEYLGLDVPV
# [3] = SK-BR-3 cell growth inhibitors, pilot screen, 24 h, human (AID 572;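 active means viability at or below 10% of carrier control in both of two separate runs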;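 further: compound exposure lasted between 18 and 24 h rather than exactly 24 h; 100% = carrier-treated control wells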); details: SK-BR-3 viability, CellTiter-Glo luminescence, at 10 µM, stronger effect = lower value
# [4] = HUVEC growth inhibition – cell-based, human, primary screen (AID 575); details: HUVEC proliferation, CellTiter-Glo luminescence, 72 h; at 10 µM; stronger effect = lower value;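 further: 100% = median of untreated cell wells with 0.1% DMSO on each plate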
# In short: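 Test system: HUVEC primary cells. Quantity: 1250 endothelial cells in each well. Dosing: single-point 10 µM, DMSO 0.1% final. Incubation: 72 h treatment at 37 °C. Measured by: CTG luminescence. Control set: DMSO cell controls and MePR drug controls. Plate: collagen-coated 384-well format.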
# [5] = growth inhibitors of H69AR lung tumor, primary screen, human, duplicate replicates (AID 580;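 active means viability at or under a set limit in both replicates, limit being median viability minus 3 SD, cut at about 48% in these data, passing the limit was not always enough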;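 further: 100% = mean luminescence of untreated wells and 0% = no signal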); details: H69AR lung tumor cells viability, ATP luminescence, 72 h; at 10 µM; stronger effect = lower value
# [6] = reversal of MRP1-mediated doxorubicin resistance, pilot screen, H69AR cells, doxorubicin co-treatment (AID 601;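 active means viability loss from added drug above about 55%, and viability with drug at most 40%, in both replicates, limit read from the data, passing the limit was not always enough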); details: CellTiter-Glo, 72 h, at 10 µM; for differential viability (reversal): stronger effect = higher value
# [7] = 384-well plate pilot, post-Golgi transport modulator project, inhibition of yeast transport mutant growth (AID 636; in the data active means inhibition above about 31%); details: absorbance 615 nm, about 18 h, stronger effect = higher value
# [8] = growth suppression of yeast trafficking mutant, preliminary HTS, modulators of trafficking downstream of Golgi apparatus project, 1536-format plate, OD 615 nm (AID 637; in the data active means inhibition above about 30%); details: yeast transport mutant growth, absorbance 615 nm, 18 h; stronger effect = higher value
# [9] = H69AR cells + 2 uM doxorubicin, measured here: viability with 2 uM doxorubicin, stronger effect = lower value
# [10] = H69AR cells, compound alone cytotoxicity
Structure (SMILES),viability [1],Her2 level [2],viability [3],viability [4],viability [5],differential viability (reversal) ([6]; H69AR cells + 2 uM doxorubicin),"viability [6, 9]","viability [6, 10]",inhibition [7],inhibition [8]
COCC(=O)N(Cc1cc2cc(OC)ccc2[nH]c1=O)c1ccccc1,104%,112% (inactive),104% (inactive),90.3% (inactive),90.4% (inactive),3.91% (inactive),86.5%,90.4%,-2.86% (inactive),-6% (inactive)
Cc1ccc(C(=O)NCc2ccc3c(c2)OCO3)cc1S(=O)(=O)N1CCCCC1,91.5%,100% (inactive),91.5% (inactive),96.6% (inactive),96.2% (inactive),-2.33% (inactive),98.5%,96.2%,-3.2% (inactive),-7.14% (inactive)
CN1CCN(CC(=O)N2c3ccccc3C(=O)Nc3cccnc32)CC1,122%,98.5% (inactive),122% (inactive),98.8% (inactive),96.1% (inactive),6.04% (inactive),90%,96.1%,–,–
CCCCC(=O)O[C@]1(C(=O)CO)CC[C@H]2[C@@H]3CCC4=CC(=O)CC[C@]4(C)[C@H]3[C@@H](O)C[C@@]21C,111%,108% (inactive),111% (inactive),101% (inactive),96.3% (inactive),3.07% (inactive),93.3%,96.3%,–,–
O=C(CCCN1CC=C(n2c(=O)[nH]c3ccccc32)CC1)c1ccc(F)cc1,77%,103% (inactive),77% (inactive),98.4% (inactive),86.2% (inactive),11.1% (inactive),75.1%,86.2%,–,–
CS(=O)(=O)Nc1ccc([N+](=O)[O-])cc1Oc1ccccc1,118%,103% (inactive),118% (inactive),106% (inactive),108% (inactive),10.3% (inactive),97.6%,108%,–,–
S=C(N=Nc1ccccc1)NNc1ccccc1,118%,90% (inactive),118% (inactive),80% (inactive),81.4% (inactive),-6.66% (inactive),88%,81.4%,–,–
O=C1N[C@@H](Cc2cnc[nH]2)C(=O)N2CCC[C@@H]12,113%,97% (inactive),113% (inactive),94.9% (inactive),87.1% (inactive),-2.25% (inactive),89.3%,87.1%,–,–
Cc1cccc(CN2CCN(C(c3ccccc3)c3ccc(Cl)cc3)CC2)c1 (stereo unspecified),83%,93.5% (inactive),83% (inactive),96.4% (inactive),96.8% (inactive),1.06% (inactive),95.8%,96.8%,–,–
CC(C)CCNC(=O)[C@H](CC(C)C)NC(=O)[C@H]1O[C@@H]1C(=O)O,104%,112% (inactive),104% (inactive),95.9% (inactive),100% (inactive),5.67% (inactive),94.5%,100%,–,–
Cc1nc2ccccc2c2c1C(=O)N(CCC1=CCCCC1)C2=O,83.5%,87% (inactive),83.5% (inactive),103% (inactive),88.4% (inactive),-1.33% (inactive),89.7%,88.4%,-3.42% (inactive),-1.17% (inactive)
Cc1cnc(C(=O)Nc2ccc(N3CCOCC3)cc2)cn1,95%,87% (inactive),95% (inactive),116% (inactive),100% (inactive),11.7% (inactive),88.5%,100%,-1.32% (inactive),-1.45% (inactive)
CN(C)CCOc1ccccc1Cc1ccccc1,88.5%,95.5% (inactive),88.5% (inactive),107% (inactive),100% (inactive),11% (inactive),89.5%,100%,–,–
CN(C(=O)C(Cl)Cl)c1ccc(OC(=O)c2ccco2)cc1,130%,88% (inactive),130% (inactive),86.3% (inactive),96.6% (inactive),5.13% (inactive),91.5%,96.6%,–,–
COc1ccc(-c2coc3cc(O)cc(O)c3c2=O)cc1,118%,99% (inactive),118% (inactive),84.2% (inactive),68.8% (inactive),-27% (inactive),95.8%,68.8%,–,–
COCCNC(=O)C1CCCN(c2ncccn2)C1 (stereo unspecified),93%,79% (inactive),93% (inactive),98.8% (inactive),89.8% (inactive),-8.68% (inactive),98.5%,89.8%,-7.81% (inactive),1.27% (inactive)
COc1ccccc1OCC(O)COC(N)=O (stereo unspecified),93.5%,96% (inactive),93.5% (inactive),90.5% (inactive),99.9% (inactive),7.94% (inactive),92%,99.9%,–,–
Cc1ccc(Cn2c(C(=O)NCCCN3CCOCC3)cc3sccc32)cc1,84.5%,76.5% (inactive),84.5% (inactive),63.6% (inactive),77.6% (inactive),-3.47% (inactive),81.1%,77.6%,-3.16% (inactive),-1.27% (inactive)
